SR-BI DiI inh = inhibitors of SR-BI mediated HDL lipid uptake, primary screen, ldlA[mSR-BI] cells, fluorescence, single point. Scavenger receptor class B member 1 (Mus musculus), Q61009. ldlA[mSR-BI] CHO cells, DiI-HDL uptake fluorescence, 3 h. inhibition, % at 12.5 µM. 320,000 tested, 0.96% active;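 active = mean replicate inhibition of at least 70% and a set share of replicates each scoring 70 or more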;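 note: 0% = median of neutral control wells and 100% = median of positive control wells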
SR-BI DiI-HDL act = activators of SR-BI mediated DiI-HDL uptake, primary screen, ldlA[mSR-BI] CHO cells, DiI fluorescence; 3 h; 100 = double the neutral-control signal; activation, % at 12.5 µM; 320,000 tested, 0.096% active; AID 504775, 2011;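 active = mean replicate activation of at least 60% and every replicate at or above 60%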;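 note: 0% = median plate neutral-control signal and 100% = twice that signal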
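Material: SR-BI-overexpressing, LDLR-lacking CHO cells | Dosing: Single compound concentration, delivered by pin transfer | Probe or stimulus: Labelled HDL, 10 µg/mL | Signal: Bottom-read cell fluorescence after medium removal, ex 550/em 595 nm | Schedule: 3 h, 37 °C | Evaluation: HDL uptake via cellular fluorescence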
GSK3beta inhib = human GSK3beta kinase inhibitors, primary screen, biochemical, cell-free homogeneous, HTS | AID 2097, 2009 | Glycogen synthase kinase-3 beta (Homo sapiens), P49841 | activity score (negative = inhibition), % at 10 µM | 300,000 tested, 0.038% active | GST-GSK3beta kinase, ADP-Glo luminescence, 60 min; active compounds read low;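 active = more than half of replicate wells score below -50%, meaning over 50% inhibition versus plate controls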;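 note: 0% = median DMSO wells and -100% = median GW8510 positive control wells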
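Assay system: GST-tagged human GSK3beta kinase, cell-free; Input: 1.6 ng GSK3beta; Medium: Tris/MgCl2 kinase buffer; Timing: 60 min enzyme reaction, room temperature; Signal: ADP-Glo luminescence quantifying ADP generated by kinase; Evaluation: score relative to plate controls; Benchmarks: DMSO neutral wells and GW8510 at 20 µM as positive.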
GSK3A inh = blockers of GSK3A enzyme activity – biochemical, luminescence, cell-free homogeneous, HTS, primary screen | GSK-3 alpha kinase, ADP-Glo luminescence, 60 min | AID 2650, 2010 | inhibition, % at 10 µM | 320,000 tested, 0.1% active;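 active = more than half of replicates show inhibition above 20%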;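 note: GST-tagged GSK-3 alpha with peptide substrate and 25 µM ATP; 0% = DMSO neutral wells and 100% = GW8510 positive control wells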
CDK5 inh = inhibitors of human CDK5/p35 kinase, primary screen, biochemical, single concentration | 330,000 tested, 0.01% active | inhibition, % at 10 µM | Recombinant CDK5/p35, ADP-Glo luminescence, 60 min;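 active = highest replicate inhibition of at least 50% and at least 75% of replicates reaching 50%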;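 note: plate controls were DMSO neutral control for no effect and GW8510 at 10 µM for full effect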
Target sequence (Q00535 whole entry, looked up): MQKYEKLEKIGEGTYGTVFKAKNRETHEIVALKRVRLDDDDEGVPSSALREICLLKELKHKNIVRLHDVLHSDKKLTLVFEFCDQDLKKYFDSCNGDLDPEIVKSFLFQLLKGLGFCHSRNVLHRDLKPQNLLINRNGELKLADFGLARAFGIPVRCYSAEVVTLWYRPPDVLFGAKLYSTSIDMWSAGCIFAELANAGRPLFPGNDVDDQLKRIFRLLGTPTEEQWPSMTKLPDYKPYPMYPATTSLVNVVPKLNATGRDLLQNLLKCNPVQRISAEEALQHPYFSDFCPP
Target sequence (Q15078 whole entry, looked up): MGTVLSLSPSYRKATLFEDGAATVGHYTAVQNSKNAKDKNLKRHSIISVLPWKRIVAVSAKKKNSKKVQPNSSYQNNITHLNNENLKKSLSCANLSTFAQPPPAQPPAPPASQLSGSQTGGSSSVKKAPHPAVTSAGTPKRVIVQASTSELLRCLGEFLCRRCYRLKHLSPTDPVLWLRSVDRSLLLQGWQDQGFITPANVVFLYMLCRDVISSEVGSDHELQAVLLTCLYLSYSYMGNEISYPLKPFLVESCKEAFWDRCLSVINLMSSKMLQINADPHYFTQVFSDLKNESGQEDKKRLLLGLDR
The depositor's hits bear a star; nt = not tested or not shown. Most compounds without a hit are left out; they make up all but 1.1% or so of the library.

SMILES	SR-BI DiI inh	SR-BI DiI-HDL act	GSK3beta inhib	GSK3A inh	CDK5 inh
COc1ccc(-c2cc(C(=O)Nc3sc4c(c3C#N)CCCC4)c3ccccc3n2)cc1OC	85*	-85	-1	0	0
O=C(NCc1ccccc1)c1cccc(COc2ccc3c(c2)CCC3)c1	-11	11	2	-2	1
Cc1noc(C)c1S(=O)(=O)N(CC(=O)NC(C)c1ccccc1)c1ccc(C(C)C)cc1 (configuration not stated)	-15	15	2	-4	0
C=CCOC(=O)C1=C(C)NC(=S)NC1/C=C/c1ccccc1 (configuration not stated)	82*	-82	-5	6	2
COc1ccc(OC)c(/C=N\NC(=O)c2ccc(-c3ccccc3)cc2)c1	78*	nt	3	nt	0
CCOc1cccc(-c2c(C(=O)N/N=C(\C)c3cccnc3)nnn2-c2nonc2N)c1	-7	7	0	52*	4
COc1ccc(CN(Cc2cc3cccc(C)c3n3nnnc23)C(=O)N2CCOCC2)cc1	4	-4	3	-2	1
COc1ccc2c(c1)CCc1cc(C(=O)N3CCN(c4ccc(N5CCOCC5)nn4)CC3)sc1-2	77*	-77	1	-1	2
O=C(Cc1cccs1)N1CCN(S(=O)(=O)c2ccc(Br)cc2)CC1	-195	195*	2	-1	-1
COC(=O)c1[nH]c2cc(OC)c(OC)cc2c1NC(=O)CN1C[C@H]2C[C@@H](C1)c1cccc(=O)n1C2	2	-2	nt	-1	3
O=C(N/N=C/c1ccc2nccnc2c1)c1ccncc1	-355	355*	-27	4	-2
COc1cc2c(cc1OC)-c1cc(NC3CCCC3)nc(=O)n1CC2	-21	21	3	0	0
COc1ccc(/C=N/Nc2nn3cnnc3c3ccccc23)cc1	nt	nt	-1	-1	0
CCOC(=O)c1cccc(NC(=O)c2ccc(-n3cnnn3)cc2)c1	18	-18	nt	0	1
O=C(CSc1ccccc1)Nc1ccc2c(c1)C(=O)NC2=O	-9	9	1	60*	0
COc1ccccc1-n1c2nc3ccccc3nc2c2c(=O)n(-c3cc(C)cc(C)c3)cnc21	79*	-79	6	1	4
CC(/C=N/NC(=O)c1nnn(-c2nonc2N)c1CN(C)C)=C\c1ccco1	nt	nt	-5	50*	1
O=C(CC(O)(c1ccccc1)c1ccccc1)Nc1ccccn1	10	-10	nt	nt	2
CN(CC(=O)Nc1ccc(Cl)c(Cl)c1)C(=O)C1CCCC1	-67	67*	nt	-16	0
CCOc1ccccc1NC(=O)C1CCCN1C(=O)c1cccs1 (configuration not stated)	-87	87*	nt	0	-4
CCn1ccnc1CNC(=O)CC1C(=O)NCCN1Cc1ccc(OC)cc1OC (configuration not stated)	-10	10	1	-2	-2
Cc1ccc(-n2nnnc2CSc2nnc(-c3ccc(O)cc3)o2)cc1	36	-36	0	67*	2
COc1ccc(CCNC(=O)c2ccc(-c3cccc([N+](=O)[O-])c3)o2)cc1OC	72*	-72	2	0	1
COc1ccc(CCNc2cc(C)nc3c(-c4ccccc4OC)cnn23)cc1OC	91*	-91	-1	0	0
O=C(N/N=C/c1ccc(O)c2ncccc12)c1cccc(Br)c1	72*	-72	2	-2	-1
SMILES	SR-BI DiI inh	SR-BI DiI-HDL act	GSK3beta inhib	GSK3A inh	CDK5 inh
N#CC1=C(N)OC2=C(C(=O)CCC2)C1c1cc2c(cc1Br)OCO2 (configuration not stated)	-20	20	0	-2	-1
COc1cc2c(cc1NC(=O)c1ccncc1)oc1ccccc12	78*	-78	-4	nt	0
C[C@H](CO)N1C[C@H](C)[C@@H](CN(C)C(=O)Nc2ccc(C(F)(F)F)cc2)Oc2ccc(NC(=O)Nc3ccc(C(F)(F)F)cc3)cc2C1=O	-26	26	nt	-3	-1
O=C(/C=C/c1cccc(Cl)c1)Nc1ncccn1	-33	33	2	0	0
C[C@H]1CN([C@@H](C)CO)C(=O)c2cc(NC(=O)NC3CCCCC3)ccc2O[C@H]1CN(C)C(=O)Nc1ccc(C(F)(F)F)cc1	74*	-74	nt	-1	-1
COc1ccc(NS(=O)(=O)c2ccc(O)c(NC(=O)c3cc4c(C)nn(-c5ccc(F)cc5)c4s3)c2)cc1	77*	-77	3	-2	1

Bioassay records as filed in PubChem BioAssay.
